# Residues, ends and D or L forms follow the SMILES beside them. *: point of attachment. Cbz = O=C(OCc1ccccc1)*; Boc = CC(C)(C)OC(=O)*; NHBn = c1ccc(CN*)cc1; NHPh = c1ccc(N*)cc1; Bn = c1ccc(C*)cc1
# How the values were obtained:
# [1] = Inhibition of trypsin-like activity of rabbit reticulocyte 20S proteasome; parameters: species or system Oryctolagus cuniculus
# Outline: (§1)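 Trypsin-like site: proteasome exposed to 0.1-100 µM compound, fluorogenic substrate hydrolysis read 1 h at 37 °C in pH 7.5 20 mM Tris, 1 mM DTT, 10% glycerol without SDS; 3% DMSO final. Initial rates relative to untreated control: >100% expressed as activation factor, <100% as inhibition; Ki via Vi/V0 = 1/(1+[I]/Ki(app)) or IC50 = Ki(1+[S]/Km).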
# [2] = organism: Oryctolagus cuniculus; assay: Inhibition of trypsin-like activity of rabbit reticulocyte 20S proteasome at 100 uM; outline: as §1
# [3] = Inhibition of chymotrypsin-like activity of rabbit reticulocyte 20S proteasome; parameters: species or system Oryctolagus cuniculus
# [4] = Inhibition of post acid activity of rabbit reticulocyte 20S proteasome; parameters: species or system Oryctolagus cuniculus
# [5] = organism: Oryctolagus cuniculus; assay: Inhibition of chymotrypsin-like activity of rabbit reticulocyte 20S proteasome at 100 uM
# [6] = organism: Oryctolagus cuniculus; assay: Inhibition of post acid activity of rabbit reticulocyte 20S proteasome at 100 uM
# [7] = organism: Oryctolagus cuniculus; assay: Activation of trypsin-like activity of rabbit reticulocyte 20S proteasome relative to control; outline: as §1
Compound,Ki [1] [µM],inhibition [2] [%],Ki [3] [µM],Ki [4] [µM],inhibition [5] [%],inhibition [6] [%],Fold change [7]
C[C@H](NC(=O)[C@H](Cc1ccc(OCc2ccccc2)cc1)NC(=O)OC(C)(C)C)C(=O)N[C@@H](Cc1c[nH]c2ccccc12)C(=O)NCc1ccccc1 (Boc-Tyr(Bn)-Ala-Trp-NHBn),–,–,> 100,55.4,< 20,–,1.7
COC(=O)[C@@H]1Cc2c[nH]c3c(cccc23)-c2ccc(cc2OCc2ccccc2)C[C@H](NC(=O)OC(C)(C)C)C(=O)N[C@@H](CC(C)C)C(=O)N1,–,–,> 100,> 100,< 20,< 20,1.4
CC(C)(C)OC(=O)N[C@@H](Cc1ccc(OCc2ccccc2)cc1)C(=O)N[C@@H](CC(N)=O)C(=O)N[C@@H](Cc1c[nH]c2ccccc12)C(=O)Nc1ccc(O)cc1,> 100,< 20,> 100,23.4,–,–,–
CCOC(=O)[C@@H](Cc1c[nH]c2c(-c3ccc(C[C@H](NC(=O)OC(C)(C)C)C(=O)N[C@H](CC(C)C)C(=O)OC)cc3OCc3ccccc3)cccc12)NC(=O)OCc1ccccc1,–,–,> 100,> 100,< 20,20,1.4
CC(C)(C)OC(=O)N[C@@H](Cc1ccc(OCc2ccccc2)cc1)C(=O)N[C@@H](CCCN(C(=N)NC(=O)OCc1ccccc1)C(=O)OCc1ccccc1)C(=O)N[C@@H](Cc1c[nH]c2ccccc12)C(=O)NCc1ccccc1,–,–,> 100,> 100,< 20,< 20,1.9
CC(C)C[C@H](NC(=O)[C@H](Cc1ccc(OCc2ccccc2)cc1)NC(=O)OC(C)(C)C)C(=O)N[C@@H](Cc1c[nH]c2ccccc12)C(=O)Nc1ccccc1 (Boc-Tyr(Bn)-Leu-Trp-NHPh),–,–,> 100,> 100,< 20,< 20,1.9
COC(=O)[C@H](Cc1c[nH]c2c(Br)cccc12)NC(=O)[C@H](CC(C)C)NC(=O)[C@H](Cc1ccc(OCc2ccccc2)c(I)c1)NC(=O)OC(C)(C)C,–,–,> 100,> 100,< 20,< 20,2
C[C@H](NC(=O)[C@H](Cc1ccc(OCc2ccccc2)cc1)NC(=O)OC(C)(C)C)C(=O)N[C@@H](Cc1c[nH]c2ccccc12)C(=O)O (Boc-Tyr(Bn)-Ala-Trp-OH),–,–,> 100,> 100,< 20,< 20,1.5
COC(=O)[C@@H]1Cc2c[nH]c3c(cccc23)-c2ccc(cc2OC)C[C@H](NC(=O)OC(C)(C)C)C(=O)N[C@@H](CC(C)C)C(=O)N1,–,–,> 100,> 100,< 20,–,1.8
CC(C)C[C@H](NC(=O)[C@H](Cc1ccc(OCc2ccccc2)cc1)NC(=O)OC(C)(C)C)C(=O)N[C@@H](Cc1c[nH]c2ccccc12)C(=O)Nc1ccc(O)cc1,–,–,> 100,96.4,< 20,–,1.6
CNC(=O)[C@@H](Cc1c[nH]c2c(-c3ccc(C[C@H](NC(=O)OC(C)(C)C)C(=O)N[C@H](CC(C)C)C(=O)OC)cc3OCc3ccccc3)cccc12)NC(=O)OCc1ccccc1,69,–,> 100,> 100,< 20,< 20,–
CC(C)(C)OC(=O)N[C@@H](Cc1ccc(OCc2ccccc2)cc1)C(=O)NCC(=O)N[C@@H](Cc1c[nH]c2ccccc12)C(=O)NCc1ccccc1 (Boc-Tyr(Bn)-Gly-Trp-NHBn),–,–,> 100,31.5,< 20,–,1.7

# Next, values leading:
Ki [1] [µM],inhibition [2] [%],Ki [3] [µM],Ki [4] [µM],inhibition [5] [%],inhibition [6] [%],Fold change [7],Compound
> 100,< 20,59.3,74,–,–,–,COC(=O)[C@H](Cc1c[nH]c2c(Br)cccc12)NC(=O)[C@H](C)NC(=O)[C@H](Cc1ccc(OC)c(I)c1)NC(=O)OC(C)(C)C
21.5,–,> 100,> 100,20,–,–,CNC(=O)[C@@H](Cc1c[nH]c2c(-c3ccc(C[C@H](NC(=O)OC(C)(C)C)C(=O)N[C@H](C)C(=O)OC)cc3OCc3ccccc3)cccc12)NC(=O)OCc1ccccc1
–,–,> 100,> 100,< 20,< 20,1.6,CC(C)(C)OC(=O)NCCCC[C@H](NC(=O)[C@H](Cc1ccc(OCc2ccccc2)cc1)NC(=O)OC(C)(C)C)C(=O)N[C@@H](Cc1c[nH]c2ccccc12)C(=O)Nc1ccccc1 (Boc-Tyr(Bn)-Lys(Boc)-Trp-NHPh)
–,–,> 100,> 100,< 20,< 20,1.8,CC(C)(C)OC(=O)N[C@@H](Cc1ccc(OCc2ccccc2)cc1)C(=O)NCC(=O)N[C@@H](Cc1c[nH]c2ccccc12)C(=O)O (Boc-Tyr(Bn)-Gly-Trp-OH)
0.98,–,0.85,> 100,–,< 20,–,NCCCC[C@H](NC(=O)[C@@H](N)Cc1ccc(OCc2ccccc2)cc1)C(=O)N[C@@H](Cc1c[nH]c2ccccc12)C(=O)Nc1ccc(O)cc1
–,–,> 100,> 100,< 20,< 20,6.8,C[C@H](NC(=O)[C@H](Cc1ccc(O)cc1)NC(=O)OC(C)(C)C)C(=O)N[C@@H](Cc1c[nH]c2ccccc12)C(=O)O (Boc-Tyr-Ala-Trp-OH)
–,–,81.8,31.5,–,–,2.3,CC(C)C[C@H](NC(=O)[C@H](Cc1ccc(OCc2ccccc2)cc1)NC(=O)OC(C)(C)C)C(=O)N[C@@H](Cc1c[nH]c2ccccc12)C(=O)NCCCCNC(=O)OC(C)(C)C
> 100,< 20,59.3,30.2,–,–,–,CNC(=O)[C@H](Cc1c[nH]c2c(Br)cccc12)NC(=O)[C@H](C)NC(=O)[C@H](Cc1ccc(OCc2ccccc2)c(I)c1)NC(=O)OC(C)(C)C
–,–,44.8,> 100,–,–,9.8,COC(=O)[C@H](Cc1c[nH]c2ccccc12)NC(=O)[C@H](C)NC(=O)[C@H](Cc1ccc(OCc2ccccc2)cc1)NC(=O)OC(C)(C)C (Boc-Tyr(Bn)-Ala-Trp-OMe)
4.5,–,0.075,0.67,–,–,–,CC(C)C[C@@H](C=O)NC(=O)[C@H](CC(C)C)NC(=O)[C@H](CC(C)C)NC(=O)OCc1ccccc1 [MG-132] (Cbz-Leu-Leu-Leu-aldehyde)
3.9,–,1.2,0.6,–,–,–,CC(C)(C)OC(=O)N[C@@H](Cc1ccc(O)cc1)C(=O)N[C@@H](CCCNC(=N)N)C(=O)N[C@@H](Cc1c[nH]c2ccccc12)C(=O)NCc1ccccc1 (Boc-Tyr-Arg-Trp-NHBn)
0.33,–,3.69,22.5,–,–,–,CC(C)C[C@H](NC(=O)[C@@H](N)Cc1ccc(OCc2ccccc2)cc1)C(=O)N[C@@H](Cc1c[nH]c2ccccc12)C(=O)NCCCCN
> 100,–,65.7,> 100,–,< 20,–,CC(C)(C)OC(=O)NCCCC[C@H](NC(=O)[C@H](Cc1ccc(OCc2ccccc2)cc1)NC(=O)OC(C)(C)C)C(=O)N[C@@H](Cc1c[nH]c2ccccc12)C(=O)Nc1ccc(O)cc1
0.32,–,1.07,> 100,–,< 20,–,NCCCC[C@H](NC(=O)[C@@H](N)Cc1ccc(OCc2ccccc2)cc1)C(=O)N[C@@H](Cc1c[nH]c2ccccc12)C(=O)NCc1ccccc1 (H-Tyr(Bn)-Lys-Trp-NHBn)
1.12,–,2.22,> 100,–,< 20,–,NCCCC[C@H](NC(=O)[C@@H](N)Cc1ccc(OCc2ccccc2)cc1)C(=O)N[C@@H](Cc1c[nH]c2ccccc12)C(=O)Nc1ccccc1 (H-Tyr(Bn)-Lys-Trp-NHPh)
–,–,9.2,8.7,–,–,6,COC(=O)[C@H](Cc1c[nH]c2ccccc12)NC(=O)[C@H](C)NC(=O)[C@H](Cc1ccc(O)cc1)NC(=O)OC(C)(C)C (Boc-Tyr-Ala-Trp-OMe)
> 100,–,0.48,> 100,–,–,–,C[C@H](NC(=O)[C@@H](N)Cc1ccc(OCc2ccccc2)cc1)C(=O)N[C@@H](Cc1c[nH]c2ccccc12)C(=O)NCc1ccccc1 (H-Tyr(Bn)-Ala-Trp-NHBn)

# From ChEMBL document CHEMBL1143703, “Linear TMC-95-based proteasome inhibitors” (J Med Chem, 2007)
